Data from ChEMBL document CHEMBL1799960, “Diadenosine 5',5''-(boranated)polyphosphonate analogues as selective nucleotide pyrophosphatase/phosphodiesterase inhibitors” (J Med Chem, 2010).

Legend:
[1] = biological target: P2Y purinoceptor 1 (Homo sapiens, UniProt P47900); assay: Ratio EC50 for ATP to compound for GFP tagged-human P2Y1 receptor expressed in human 1321N1 cells assessed as elevation in calcium level after 30 mins by fluorescence spectrophotometric analysis; format: functional, cell-based
Chain of P2Y purinoceptor 1 (P47900 whole entry): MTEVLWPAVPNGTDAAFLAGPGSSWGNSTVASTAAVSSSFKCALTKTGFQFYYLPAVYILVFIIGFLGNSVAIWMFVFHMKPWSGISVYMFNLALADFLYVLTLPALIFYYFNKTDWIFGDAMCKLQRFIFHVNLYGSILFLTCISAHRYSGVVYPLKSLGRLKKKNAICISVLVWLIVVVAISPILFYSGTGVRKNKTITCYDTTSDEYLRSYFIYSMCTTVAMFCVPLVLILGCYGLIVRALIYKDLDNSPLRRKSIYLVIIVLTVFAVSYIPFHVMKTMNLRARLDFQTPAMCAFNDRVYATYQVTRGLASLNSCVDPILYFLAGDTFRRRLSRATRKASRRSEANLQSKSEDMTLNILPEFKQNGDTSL

[2] = biological target: T1, Ectonucleotide pyrophosphatase/phosphodiesterase family member 3 (Homo sapiens) (UniProt O14638); assay: Inhibition of human NPP3 expressed in COS7 cells assessed as production of p-nitrophenol using Ap5A as the substrate at 100 uM after 30 mins […]; format: cell-based; settings: COS-7
T1 sequence (whole entry): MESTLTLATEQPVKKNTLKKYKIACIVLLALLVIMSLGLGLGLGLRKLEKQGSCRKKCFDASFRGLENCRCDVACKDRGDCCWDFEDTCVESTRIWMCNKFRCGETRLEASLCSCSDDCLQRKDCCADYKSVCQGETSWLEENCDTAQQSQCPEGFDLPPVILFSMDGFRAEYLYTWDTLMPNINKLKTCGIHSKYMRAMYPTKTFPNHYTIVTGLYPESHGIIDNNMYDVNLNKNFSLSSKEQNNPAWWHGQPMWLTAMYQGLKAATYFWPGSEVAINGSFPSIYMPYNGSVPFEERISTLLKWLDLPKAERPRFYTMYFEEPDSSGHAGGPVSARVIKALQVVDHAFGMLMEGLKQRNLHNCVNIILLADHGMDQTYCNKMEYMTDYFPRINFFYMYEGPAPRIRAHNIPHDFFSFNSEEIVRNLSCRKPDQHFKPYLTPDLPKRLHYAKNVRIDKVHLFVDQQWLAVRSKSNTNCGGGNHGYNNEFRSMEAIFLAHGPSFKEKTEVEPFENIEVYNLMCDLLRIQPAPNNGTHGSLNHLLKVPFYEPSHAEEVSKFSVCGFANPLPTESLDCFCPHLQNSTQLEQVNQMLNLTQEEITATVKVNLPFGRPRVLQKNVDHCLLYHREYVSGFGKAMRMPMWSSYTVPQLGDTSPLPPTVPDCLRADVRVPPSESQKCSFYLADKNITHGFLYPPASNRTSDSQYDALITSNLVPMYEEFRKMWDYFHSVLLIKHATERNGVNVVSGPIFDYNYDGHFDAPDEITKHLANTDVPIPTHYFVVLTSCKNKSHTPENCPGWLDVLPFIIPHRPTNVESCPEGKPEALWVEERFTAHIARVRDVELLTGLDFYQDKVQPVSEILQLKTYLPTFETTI

[3] = biological target: T2, Ectonucleotide pyrophosphatase/phosphodiesterase family member 1 (Homo sapiens, UniProt P22413); assay: Inhibition of human NPP1 expressed in COS7 cells assessed as enzyme-substrate-inhibitor dissociation constant using pnp-TMP as the substrate after 15 mins […]; format: cell-based, COS-7
T2 sequence (P22413 whole entry): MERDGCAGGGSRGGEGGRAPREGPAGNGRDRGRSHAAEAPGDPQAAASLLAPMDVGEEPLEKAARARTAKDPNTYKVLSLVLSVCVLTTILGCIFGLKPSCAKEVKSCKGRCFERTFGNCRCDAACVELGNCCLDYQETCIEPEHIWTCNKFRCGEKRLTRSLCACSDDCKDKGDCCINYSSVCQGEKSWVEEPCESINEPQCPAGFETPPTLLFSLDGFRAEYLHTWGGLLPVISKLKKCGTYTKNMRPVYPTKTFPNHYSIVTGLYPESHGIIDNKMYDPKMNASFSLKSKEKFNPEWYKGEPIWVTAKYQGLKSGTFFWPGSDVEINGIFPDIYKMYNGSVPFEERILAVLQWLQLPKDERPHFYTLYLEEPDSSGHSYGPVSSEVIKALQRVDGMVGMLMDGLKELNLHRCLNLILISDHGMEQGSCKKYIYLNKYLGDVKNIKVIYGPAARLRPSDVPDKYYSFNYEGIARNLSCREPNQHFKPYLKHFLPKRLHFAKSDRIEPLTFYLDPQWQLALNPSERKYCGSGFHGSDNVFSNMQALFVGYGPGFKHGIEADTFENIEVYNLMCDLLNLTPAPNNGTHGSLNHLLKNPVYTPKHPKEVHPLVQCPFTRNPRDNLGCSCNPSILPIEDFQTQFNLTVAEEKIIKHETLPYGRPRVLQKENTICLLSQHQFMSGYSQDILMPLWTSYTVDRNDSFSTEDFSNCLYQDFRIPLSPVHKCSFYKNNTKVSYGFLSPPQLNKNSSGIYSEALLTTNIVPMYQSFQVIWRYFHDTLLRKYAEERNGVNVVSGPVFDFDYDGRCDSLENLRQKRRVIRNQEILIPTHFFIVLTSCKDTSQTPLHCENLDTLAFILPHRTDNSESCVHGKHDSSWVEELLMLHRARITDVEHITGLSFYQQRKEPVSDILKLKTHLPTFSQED

[4] = biological target: Autotaxin (Homo sapiens) (UniProt Q13822); assay: Inhibition of human NPP2 expressed in COS7 cells assessed as production of p-nitrophenol using pnp-TMP as the substrate at 100 uM after 15 mins […]; format: cell-based; settings: COS-7
How it was run: (§1)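 Human NPP1, NPP2 (membrane lysate or conditioned medium for the secreted form) or NPP3 from transfected COS-7 cells, preincubated 3 min at 37 °C in 50 mM Tris pH 8.5 buffer with CaCl2, NaCl and KCl. Substrate and inhibitor both at 100 μM final. pnp-TMP: p-nitrophenol read at 405 nm at 15 min. ATP or Ap5A: stopped at 30 min with perchloric acid, then HPLC. Results as % residual activity versus control; three to six experiments in triplicate.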

[5] = biological target: T3, Ectonucleotide pyrophosphatase/phosphodiesterase family member 1 (Homo sapiens) (UniProt P22413); assay: Inhibition of human NPP1 expressed in COS7 cells assessed as production of p-nitrophenol using pnp-TMP as the substrate at 100 uM after 15 mins […]; format: cell-based; settings: COS-7; how it was run: as §1
T3 sequence (whole entry): T2 sequence (P22413 whole entry)

Row | Ratio EC50 [1] | inhibition [2] [%] | Ki [3] [µM] | inhibition [4] [%] | inhibition [5] [%] | Structure (SMILES)
1 | 200 | 10 | 80 | 95 | > 90 | Nc1ncnc2c1ncn2[C@H]1C[C@H](O)[C@@H](COP(=O)(O)CP(=O)(O)OP(=O)(O)CP(=O)(O)OC[C@H]2O[C@@H](n3cnc4c(N)ncnc43)C[C@@H]2O)O1
2 | 2 | 10 | 31 | 95 | > 90 | BP(=O)(OP(=O)(O)CP(=O)(O)OC[C@H]1O[C@@H](n2cnc3c(N)ncnc32)[C@H](O)[C@@H]1O)OP(=O)(O)CP(=O)(O)OC[C@H]1O[C@@H](n2cnc3c(N)ncnc32)[C@H](O)[C@@H]1O
3 | > 200 | 10 | 145 | 95 | > 90 | BP(=O)(OP(=O)(O)CP(=O)(O)OC[C@H]1O[C@@H](n2cnc3c(N)ncnc32)C[C@@H]1O)OP(=O)(O)CP(=O)(O)OC[C@H]1O[C@@H](n2cnc3c(N)ncnc32)C[C@@H]1O
4 | 60 | 10 | 147 | 95 | > 90 | Nc1ncnc2c1ncn2[C@@H]1O[C@H](COP(=O)(O)CP(=O)(O)OP(=O)(O)CP(=O)(O)OC[C@H]2O[C@@H](n3cnc4c(N)ncnc43)[C@H](O)[C@@H]2O)[C@@H](O)[C@H]1O
